Results as given in PubChem BioAssay.
Records with an inconclusive call do not appear.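 How the source made its calls, unless noted: active means inhibition over a set limit, the all-compound mean plus 3 SD, in both replicate runs; inconclusive means over that limit in just one replicate run; inactive means at or under that limit in both runs.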

Key:
[1] = S. cerevisiae growth inhibition in permissive medium (OD615), pilot counter-assay for S. cerevisiae lifespan shortening project, permissive growth control (AID 705;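 active means growth inhibition above 25% in both replicates, a cutoff set 3 SD above the mean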); details: OD615, 24 h, at 10 µM, stronger effect = higher value
Summary of the method: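 System: Engineered DeaD yeast | Buffer or medium: SC raffinose/galactose permissive medium | Incubation: Cells pre-grown 4 h, then 24 h compound exposure, 30 °C humidified | Measured by: Absorbance (optical density) at 615 nm | Read-out: Reduction in yeast growth (OD615)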

[2] = S. cerevisiae growth inhibition in restrictive medium, OD615, pilot screen, restrictive growth control, yeast lifespan reduction project (AID 706;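 active means growth inhibition above a set limit, 3 SD over mean compound inhibition, in both replicates, cut at about 43% in these data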;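 further: modified DeaD lifespan yeast strain shifted to restrictive glucose medium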); details: OD615, 48 h, at 10 µM, stronger effect = higher value
Summary of the method: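 Material: modified S. cerevisiae; Medium: glucose-based CSMM-D restrictive medium; Compound dosing: one concentration, 10 µM final, 0.25% DMSO; Incubation: 48 h compound exposure at 30 °C; Measured by: OD615.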

[3] = doxorubicin toxicity protection in MRP-1 cells – H69AR cells, CellTiter-Glo, duplicate, MRP-1 activator project, pilot screen (AID 807;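 active means viability increase at or above a cutoff of the median across tested compounds plus 3 SD, cut at about 8.5% in these data, passing the limit was not always enough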;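 further: compound pretreatment 18-22 h then 72 h combined with doxorubicin; 0% = doxorubicin alone and 100% = vehicle without doxorubicin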); details: H69AR viability with doxorubicin, CellTiter-Glo luminescence; at 10 µM; stronger effect = higher value
[4] = viability of HCT116 without oncogenic beta-catenin – human colon tumor cells, pilot screen (AID 823;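 active means cell viability at or below a set limit in both duplicate runs, the limit being the all-compound median minus 4 SD, cut at about 23% in these data, passing the limit was not always enough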;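 further: 0% = wells killed by 20 µM Hyamine and 100% = untreated DMSO cell wells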); details: HCT116 beta-catenin knockout viability, CellTiter-Glo, 60 h; at 10 µM; stronger effect = lower value
[5] = viability of PTEN-null HCT116 cells – cell-based, HCT116 clonal line, CellTiter-Glo, pilot screen (AID 824;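 active means viability at or below 27.92% in each of two runs, the all-compound median minus 4 SD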;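 further: 0% = 20 µM Hyamine control and 100% = vehicle cell control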); details: HCT116 PTEN-deleted viability, 60 h, at 10 µM, stronger effect = lower value
[6] = RAM pathway blockade in budding yeast – dse1pr::URA3 reporter, 5-FOA selection, pilot screen (AID 869);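 further: 0% = DMSO wells with no growth and 100% = 10 µM 1-NA-PP1 with full growth; RAM network block rescues cells from 5-FOA so hits raise OD615 growth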; details: S. cerevisiae dse1pr::URA3 5-FOA growth, OD615, 2 d; at 10 µM; stronger effect = higher value; strain carries analog-sensitive mutant Cbk1 kinase
[7] = RAM signaling pathway blockade in yeast – S. cerevisiae, Pdr1DBD-CYC8 efflux-inhibited sensitized strain, primary screen (AID 1298;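 active means RAM network inhibition above 8.4% in each of two replicates, 3 SD over the compound average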;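 further: 0% = DMSO untreated cells without growth and 100% = 10 µM 1-NA-PP1 full growth; higher means more yeast growth rescued from 5-FOA killing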); details: S. cerevisiae cbk1-as DSE1-URA3 strain, 5-FOA growth OD615, 2 d; at 50 µM; stronger effect = higher value

CCCCCc1nnc(NC(=O)OCCC)s1
inactive: growth inhibition [1] -1% | growth inhibition [2] 14.7% | viability increase [3] -3.57% | viability [4] 97.8% | viability [5] 91.2% | inhibition [6] 0.63% | RAM network inhibition [7] -0.93%

O=C(Cn1c(=O)[nH]c2ccsc2c1=O)NC1CCCCC1
inactive: growth inhibition [1] -3.32% | growth inhibition [2] -5.46% | viability increase [3] 0.65% | viability [4] 94.9% | viability [5] 93.9% | inhibition [6] 1.41% | RAM network inhibition [7] -1.43%

Cc1ccc(C)c(C(=O)CSc2n[nH]c(C)n2)c1
inactive: growth inhibition [1] 0.045% | growth inhibition [2] 11.3% | viability increase [3] -0.91% | viability [4] 102% | viability [5] 102% | inhibition [6] 1.77% | RAM network inhibition [7] 1.5%

CC(C)Cn1c(CN2C(=O)c3ccccc3C2=O)nc2ccccc2c1=O
inactive: growth inhibition [1] -8.43% | growth inhibition [2] -9.18% | viability increase [3] -0.19% | viability [4] 98.4% | viability [5] 93.4% | inhibition [6] 3.54% | RAM network inhibition [7] 5.36%

Cc1nc2ccccc2c2oc(C(=O)NCCCN3CCC(C)CC3)cc12
inactive: growth inhibition [1] 2.51% | growth inhibition [2] 17.8% | viability increase [3] -5.7% | viability [4] 63.6% | viability [5] 64.7% | inhibition [6] 1.96% | RAM network inhibition [7] 6.26%

Cc1ccc2oc3c(c(=O)c2c1)C(c1cccc(O)c1)N(c1ccccn1)C3=O (configuration not stated)
inactive: growth inhibition [1] -2.51% | growth inhibition [2] -0.22% | viability increase [3] -2.59% | viability [4] 79.4% | viability [5] 68.2% | inhibition [6] 1.81% | RAM network inhibition [7] 4.84%

CC(=O)N(c1ccc(C)cc1)C1C=CS(=O)(=O)C1 (configuration not stated)
inactive: growth inhibition [1] -8.96% | growth inhibition [2] 7.8% | viability increase [3] -0.41% | viability [4] 101% | viability [5] 105% | inhibition [6] 0.6% | RAM network inhibition [7] 7.21%

CN1CCN(Cc2c(O)ccc3occ(C(=O)c4ccccc4)c23)CC1
inactive: growth inhibition [1] -13% | growth inhibition [2] -16.2% | viability increase [3] -4% | viability [4] 73% | viability [5] 79% | inhibition [6] 1.56% | RAM network inhibition [7] 7.8%

CC(=O)N1CCN(c2ccc(NCc3ccc(F)cc3)cc2)CC1
inactive: growth inhibition [1] -7.68% | growth inhibition [2] 0.705% | viability increase [3] -2.9% | viability [4] 90.1% | viability [5] 83.1% | inhibition [6] 2.81% | RAM network inhibition [7] 2.34%

COc1ccc(-c2cn3c(C)c(C(=O)N4CCc5ccccc5C4)sc3n2)cc1
inactive: growth inhibition [1] 0.41% | growth inhibition [2] 6.71% | viability increase [3] -7.22% | viability [4] 87.6% | viability [5] 84.5% | inhibition [6] 3.01% | RAM network inhibition [7] 4.47%

COc1ccc(C2C=C(c3ccccc3)Nc3nnnn32)cc1 (configuration not stated)
inactive: growth inhibition [1] -5.09% | growth inhibition [2] 5.53% | viability increase [3] 0.19% | viability [4] 95.3% | viability [5] 90.3% | inhibition [6] 0.855% | RAM network inhibition [7] 5.93%

O=C1NCCCC1C(=O)NCCN1C(=O)CCC1=O (configuration not stated)
inactive: growth inhibition [1] -14.3% | growth inhibition [2] -7.9% | viability increase [3] 0.1% | viability [4] 96.7% | viability [5] 96% | inhibition [6] 1.04% | RAM network inhibition [7] 3.29%

C=CCn1c(SCC(=O)NCc2ccco2)nc2sc3c(c2c1=O)CCC3
inactive: growth inhibition [1] -1.65% | growth inhibition [2] 0.995% | viability increase [3] -4.9% | viability [4] 98.6% | viability [5] 92.6% | inhibition [6] 2.48% | RAM network inhibition [7] 1.5%

ON1C(c2ccc(Cl)cc2Cl)N(O)[C@H]2CCCC[C@H]21 (some centres not stated)
inactive: growth inhibition [1] -6.31% | growth inhibition [2] -5.43% | viability increase [3] -1.27% | viability [4] 101% | viability [5] 100% | inhibition [6] 1.35% | RAM network inhibition [7] 4.97%

NC(=O)C1(S(=O)(=O)c2ccccc2)CCCCC1
inactive: growth inhibition [1] -0.22% | growth inhibition [2] -4.29% | viability increase [3] -1.06% | viability [4] 97.8% | viability [5] 96.7% | inhibition [6] 1.43% | RAM network inhibition [7] 4.97%

O=C(NC1CCCCCC1)C1C2C=CC3(CN(Cc4cccnc4)C(=O)C13)O2 (configuration not stated)
inactive: growth inhibition [1] 0.045% | growth inhibition [2] 8.75% | viability increase [3] 0.68% | viability [4] 101% | viability [5] 107% | inhibition [6] 0.18% | RAM network inhibition [7] 1.44%
